In ChEMBL document CHEMBL1926607 (J Med Chem, 2011):
pKi: −log10 of the molar value.

target: 5-hydroxytryptamine receptor 2A (Rattus norvegicus, UniProt P14842); experiment: Displacement of [3H]ketanserin from 5HT2A receptor in Sprague-Dawley albinus rat frontal cortex membranes after 15 mins; type: cell membranes, Membrane
In short: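 Rat frontal cortex membranes (male Sprague–Dawley, 180–200 g). Nonspecific binding was set with 1 μM cinanserin.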

Sequence of 5-hydroxytryptamine receptor 2A (P14842 whole entry): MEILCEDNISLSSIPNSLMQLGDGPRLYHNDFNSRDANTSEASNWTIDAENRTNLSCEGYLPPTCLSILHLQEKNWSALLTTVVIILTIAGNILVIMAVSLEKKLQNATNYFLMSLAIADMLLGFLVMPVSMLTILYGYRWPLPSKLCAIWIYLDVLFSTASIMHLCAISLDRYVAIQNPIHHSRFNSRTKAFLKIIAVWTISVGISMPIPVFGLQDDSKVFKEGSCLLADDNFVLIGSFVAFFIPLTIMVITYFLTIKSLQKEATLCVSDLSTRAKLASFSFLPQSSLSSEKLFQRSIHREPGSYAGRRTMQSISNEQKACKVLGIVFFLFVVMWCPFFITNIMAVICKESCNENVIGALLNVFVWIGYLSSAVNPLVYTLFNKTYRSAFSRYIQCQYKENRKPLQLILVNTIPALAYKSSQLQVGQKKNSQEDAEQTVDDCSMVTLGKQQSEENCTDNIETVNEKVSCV

O=C1C2CCCN2C(=O)N1CCCCNCc1ccc2ccccc2c1 (configuration not stated) and O=C1C2CCCN2C(=O)N1Cc1cccc(CNCC2CCc3ccccc3O2)c1 (configuration not stated) cannot be ordered by pKi: under 6.00 for the first, under 6.00 for the second.

O=C1C2CCCN2C(=O)N1C/C=C/CNCC1CCc2ccccc2O1 (configuration not stated) showed a pKi of under 6.00.

target: T1, 5-hydroxytryptamine receptor 1A (Rattus norvegicus, UniProt P19327); experiment: Displacement of [3H]-8-OH-DPAT from 5-HT1A receptor in Sprague-Dawley albinus rat cerebral cortex membranes after 15 mins; type: cell membranes, Membrane
T1 sequence (P19327 whole entry): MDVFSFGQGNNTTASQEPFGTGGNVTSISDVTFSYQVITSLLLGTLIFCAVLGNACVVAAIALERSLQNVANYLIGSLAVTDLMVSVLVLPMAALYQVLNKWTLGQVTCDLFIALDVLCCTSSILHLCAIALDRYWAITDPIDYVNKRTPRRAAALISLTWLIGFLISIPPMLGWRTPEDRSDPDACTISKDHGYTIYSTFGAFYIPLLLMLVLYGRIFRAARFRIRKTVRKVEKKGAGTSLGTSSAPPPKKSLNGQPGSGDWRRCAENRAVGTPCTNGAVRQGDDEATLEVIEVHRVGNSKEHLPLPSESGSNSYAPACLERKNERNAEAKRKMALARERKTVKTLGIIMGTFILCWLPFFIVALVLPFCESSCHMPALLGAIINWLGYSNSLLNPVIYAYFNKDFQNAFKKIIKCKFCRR

O=C1C2CCCN2C(=O)N1CCCCNCc1ccco1 (configuration not stated) and O=C1C2CCCN2C(=O)N1CCCCNCCc1ccco1 (configuration not stated) cannot be ordered by pKi: under 6.00 for the first, under 6.00 for the second.

Compared with O=C1C2CCCN2C(=O)N1CCCCCCCCNCC1CCc2ccccc2O1 (configuration not stated), O=C1C2CCCN2C(=O)N1CC#CCNCC1CCc2ccccc2O1 (configuration not stated) is lower in pKi: 7.06 for the first, under 6.00 for the second. The first binds more tightly here.

First: O=C1C2CCCN2C(=O)N1CCCCNCc1cccc2ccccc12 (configuration not stated)
Second: O=C1C2CCCN2C(=O)N1CCCCNCc1ccc2ccccc2c1 (configuration not stated)
The pKi of the first is lower: under 6.00 for the first, 7.31 for the second. The second binds more tightly here.

Going from O=C1C2CCCN2C(=O)N1C/C=C\CNCC1CCc2ccccc2O1 (configuration not stated) to O=C1C2CCCN2C(=O)N1C/C=C/CNCC1CCc2ccccc2O1 (configuration not stated), the pKi rises from 6.94 to 7.57 (0.63 log units).

O=C1C2CCCN2C(=O)N1CCCCNCCc1ccccc1 (configuration not stated) and O=C1C2CCCN2C(=O)N1CCCCNCc1ccccc1 (configuration not stated) cannot be ordered by pKi: under 6.00 for the first, under 6.00 for the second.

O=C1C2CCCN2C(=O)N1CCCCNCc1cccs1 (configuration not stated) and O=C1C2CCCN2C(=O)N1CCCCNCCc1cccs1 (configuration not stated) cannot be ordered by pKi: under 6.00 for the first, under 6.00 for the second.

O=C1C2CCCN2C(=O)N1CCCCNCc1ccccn1 (configuration not stated) and O=C1C2CCCN2C(=O)N1CCCCNCCc1ccccn1 (configuration not stated) cannot be ordered by pKi: under 6.00 for the first, under 6.00 for the second.
